Series [1] is described as follows: CSF pharmacokinetics of ABT-384 and acid metabolite after five daily doses. The format is in vivo, human. The settings on record: for CSF levels as percent of the free plasma levels / CSF levels as percent of the total plasma levels: 1-50 mg QD for 5 days; for CSF/free plasma exposure ratio: across the dose range tested (1-50 mg QD). Put shortly: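 Two subjects received 50 mg QD for 5 days. CSF was drawn by catheter before dosing, every 30 min for 8 h, and at 9, 12, 16 and 24 h. Other subjects were sampled hourly during the D4 cortisol infusions plus set post-dose times. Parent and acid metabolite were measured by validated HPLC–MS with D6 stable-label internal standards, injected directly without online solid-phase extraction.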

For series [2], the target named is T1, 11-beta-hydroxysteroid dehydrogenase type 1 (HSD-1) (Homo sapiens, UniProt P28845). Conditions: cited from earlier work.
T1 sequence (P28845 whole entry): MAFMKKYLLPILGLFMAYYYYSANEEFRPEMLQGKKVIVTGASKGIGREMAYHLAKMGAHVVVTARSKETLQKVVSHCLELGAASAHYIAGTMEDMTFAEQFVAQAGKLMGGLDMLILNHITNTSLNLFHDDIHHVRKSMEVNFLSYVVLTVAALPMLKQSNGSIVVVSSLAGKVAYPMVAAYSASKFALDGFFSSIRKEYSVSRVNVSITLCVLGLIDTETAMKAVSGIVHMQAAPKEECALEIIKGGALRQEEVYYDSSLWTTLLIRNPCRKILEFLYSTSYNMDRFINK
Series [3] in a line: Safety and tolerability in the clinical study. The format is in vivo, human. In a few lines:
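This open-label, single-site multiple-dose study ran 1–50 mg QD for 5 days. Subjects were confined from Day −1 until at least 48 h after CSF catheter removal, and adverse events were recorded until 30 days after the last dose.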

Series [4] can be described thus: Plasma pharmacokinetics of ABT-384 and metabolites after five daily doses. The format is in vivo, human.
Series [5] concerns the target T1, 11-beta-hydroxysteroid dehydrogenase type 1 (HSD-1). The format is in vivo. The settings on record: regimens of 1-50 mg ABT-384 QD for 5 days, spot urine.
The conditions of series [6]: 1 mg ABT-384 QD for 7 days; cited from earlier work.
For series [7] the following is noted: daily doses up to 100 mg, healthy volunteers and elderly subjects; cited from earlier work.
Series [8] addresses T1, 11-beta-hydroxysteroid dehydrogenase type 1 (HSD-1). It is filed as in vivo.
For series [9] the target is unchanged. The format is in vivo. In a few lines:
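During primed continuous D4 cortisol infusions after five daily doses, plasma was collected hourly. Labeled cortisol and cortisone were measured by mass spectrometry, and the plasma D3 cortisol/D3 cortisone ratio served as a measure of total-body HSD-1 activity.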
The source holds these as a separate data set.

The target is the same in series [10]. In words: Peripheral HSD-1 inhibition: 1-. The format is in vivo. In a few lines:
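Plasma was sampled hourly during two 8 h D4 cortisol infusions on Days 5–6, after 5 days of once-daily dosing. Inhibition = 1 − (plasma D3 cortisol/plasma D4 cortisol), where 1 approximates the steady-state ratio seen in untreated control subjects. Values are given per time point across both infusions (16 time points).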

Series [11] can be described thus: Preclinical tissue distribution, liver relative to plasma. The format is in vivo. The settings on record: rats; data on file.
Test in series [12]: as above
Conditions: monkeys; data on file. The format is in vivo.

The target in another series is HSD-1 (Homo sapiens, UniProt P28845). Put plainly: HSD-1 binding and dissociation kinetics in vitro. Conditions: data on file.
Sequence of HSD-1 (P28845 whole entry): as above
[13] abbreviates: 1-50 mg ABT-384 QD for 5 days, healthy men.

Entries after “also recorded” stand apart in the source; their conditions may differ. Read-outs that look alike come from different tables or passages of the source.

For `CC(C)(C(=O)NC1C2CC3CC1CC(C(N)=O)(C3)C2)N1CCN(c2ccc(C(F)(F)F)cn2)CC1` (centres unmarked) [ABT-384], the “CSF levels as percent of the free plasma levels” value in [1] was 10–50%. Besides, in series [1], the “CSF levels as percent of the total plasma levels” value was 0.3–1%. The “CSF/free plasma exposure ratio” value in [1] was “less than 0.5”. Also, in series [1] (after last dose on Day 5), the “time to peak levels in the CSF” value lay in the range of 2.5 to 5 h. In addition, the “decrease of ratio of urine cortisol metabolites to cortisone metabolite” value in series [2] (1-100 mg ABT-384 QD for 7 days, 24-h urine collection) is reported as 87–97%. Moreover, the “hepatic HSD-1 inhibition” value in series [2] (regimens from 1 mg daily (1 mg QD for 7 days)) is reported as “fully inhibited hepatic HSD-1; also recorded: full hepatic HSD-1 inhibition for 24 h”; in [5] it was “full hepatic HSD-1 inhibition”. Also, in series [3] (setting [13]), the “adrenocorticotropic hormone or cortisol values above normal” value is reported as “No subject showed adrenocorticotropic hormone or cortisol values above normal”. The “changes of clinical laboratory tests, vital signs or electrocardiography parameters” value in series [3] (setting [13]) is listed as “No clinically significant changes”. Besides, the “deaths, serious adverse events, discontinuations due to adverse events” value in [3] (setting [13]) is given as “No deaths, other serious adverse events or discontinuations due to adverse events occurred”. Besides, the tolerability entry in series [3] (regimens of 1-50 mg ABT-384 QD for 5 days) is reported as “well tolerated”; in [7] it was “generally well tolerated”. In addition, the “time to peak levels in the plasma” value in [4] (after last dose on Day 5, 1-50 mg QD) was in the range of 1.5 to 3 h. Also, the “plasma Cmax at which full peripheral HSD-1 inhibition was observed” value in series [4] (man) is approximately 2 ng/mL. Also, the “mean plasma Cmax” value in series [6] is 9.41 ng/mL. The “CNS HSD-1 inhibition (CNS formation of D3 cortisol)” value in [8] (1 mg ABT-384 QD for 5 days) was “partial but substantial CNS HSD-1 inhibition; also recorded: Reduced CNS D3 cortisol formation”; in series [8] (2-50 mg ABT-384 QD for 5 days, through 40 h after the last dose), “full CNS HSD-1 inhibition; also recorded: essentially complete CNS HSD-1 inhibition; also recorded: Complete blockade of D3 cortisol formation in the CNS”. The “intrinsic CSF D3 cortisol compared with the level attained in the absence of study drug” value in series [8] (1 mg regimen, hours 4-8 of each D4 cortisol infusion) was “approximately two- to three-fold lower”. In [8] (QD dosing), the “minimum daily dose to achieve full CNS HSD-1 inhibition” value is not above 2 mg. In addition, the “peripheral HSD-1 inhibition” value is listed as 81–87% in series [9] (1 mg QD, each hour from 33 to 40 h after the last dose); not below 81% in series [9] (ABT-384 1 mg daily, five daily doses, up to 40 h after last dose); not below 88% in series [9] (ABT-384 regimens ⩾2 mg daily, five daily doses, up to 40 h after last dose); approximately 86% in series [10] (1 mg regimen, at 40 h after the last dose); approximately 90% in [10] (1 mg regimen, each of eight time points up to 8 h after the last dose); 91–93% in series [10] (2, 10 and 50 mg QD, each of 16 time points up to 40 h after the last dose). Moreover, the “HSD-1 inhibition predicted from plasma Cmax” value in series [9] (plasma Cmax ~2 ng ml^−1, assuming reversible inhibition, in the absence of preferential tissue distribution) is on record as approximately 60%. Moreover, the “distribution to the liver relative to the plasma” value in series [11] and in [12] was “preferentially distributes to the liver” in each case. For the same molecule, the “binding to and dissociation from HSD-1” value at HSD-1 is “rapid binding to, and very slow dissociation from; also recorded: rapid binding, slow dissociation kinetics”.

As for `O=C(O)C(O)(c1cccs1)c1cccs1` [Acid Metabolite], in [1], the “CSF levels as percent of the free plasma levels” value is listed as 110–150%, the “CSF levels as percent of the total plasma levels” value is listed as 3–4% and the “CSF/free plasma exposure ratio” value is “greater than 1”. Further, in series [1] (CSF), the “mean acid metabolite/parent AUC0-24 ratio in CSF” value is reported as 70–90% and the “mean acid metabolite/parent Cmax ratio in CSF” value is given as approximately 40%. In series [4] (plasma), the “mean acid metabolite/parent AUC0-24 ratio in plasma” value was less than 20% and the “mean acid metabolite/parent Cmax ratio in plasma” value is listed as less than 10%. Further, in series [4] (plasma, 1-50 mg QD for 5 days), the “mean metabolite/parent Cmax ratio” value was 6–9%. For the same molecule, the “mean plasma Cmax” value in series [6] is 0.31 ng/mL.

These data come from publication PMC3756293 (Translational Psychiatry, 2013).
